# Source: the RNAGym collection of RNA variant scans (doi:10.1126/science.aae0568)
# Fewer inactive variants are shown than the library holds.
# B1: tRNA (parent)
# chain: GUUCCGUUGGCGUAAUGGUAACGCGUCUCCCUCCUAAGGAGAAGACUGCGGGUUCGAGUCCCGUACGGAACG
# Variants of: B1
# Test: yeast fitness relative to wild type (ratio to wild type); higher = fitter; tRNA-Arg(CCU), competitive growth, 37 C, YPD
# Outline: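 Changes in genotype frequencies gave Darwinian fitness relative to wild type. Frequencies were read by 100-nucleotide paired-end sequencing of gene amplicons before and after pooled Saccharomyces cerevisiae strains, carrying tRNA-Arg(CCU) gene variants at the native locus, were competed in YPD at 37°C for 24 hours in six replicates. A genotype was kept only with ≥ 100 starting reads, and estimates < 0.5 were set to 0.5.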
row,Variant,yeast fitness
1,U3C C30A U35C G39A A42C A43G C46U A65C,≤ 0.5
2,U3C G23A U28G,≤ 0.5
3,U3C G12A,0.963
4,U3C C31U G39A G44A C61U,≤ 0.5
5,U3C C30U C55U G58A,≤ 0.5
6,U3C C31U G50A G58C C66U,≤ 0.5
7,U3C C30G A43C,0.548
8,U3G C4A G12A C29A C30G,0.556
9,U3G U8C A15G C24G G50A C55U,≤ 0.5
10,U3G A15U C61A,≤ 0.5
11,U3G G18A U28A,0.613
12,U3C G23C C30A A36G G38C,≤ 0.5
13,U3G A37U U54C G58A C66U,≤ 0.5
14,U3G G12C U19C C60U,≤ 0.5
15,U3C U53A,0.664
16,U3C U19G A43U A65G G68A,≤ 0.5
17,U3C G58C G67C,0.701
18,U3C G58A G68C,0.59
19,U3G C31U,1
20,U3G C5G G10A C30A C31G C49A C60U G67A,0.572
21,U3G U8C G50C G68C,≤ 0.5
22,U3G A65U,0.855
23,U3G A45C G63A A69U,0.831
24,U3G C11U G17A U19C A20U A42C A65C A69U,≤ 0.5

row,Variant,yeast fitness
1,U3G C27A,0.633
2,U3G G6A A14G G38C G41C A57C,0.62
3,U3C G48C C55A,0.541
4,U3G A40G C46A,0.665
5,U3G A20C,0.987
6,U3G U35G A40C G48A C60U U64G A65U A69C,≤ 0.5
7,U3G G17A C30U A69U,≤ 0.5
8,U3G C5G C11U C29U U32C C60U,≤ 0.5
9,U3G G17C C31A U35C A45U,≤ 0.5
10,U3G A15U A36G,≤ 0.5
11,U3C G9A A57C,0.584
12,U3C U16G U19A A43U A57U,≤ 0.5
13,U3C C49G G63C,0.617
14,U3G G44C,0.739
15,U3G A45G A57G,0.717
16,U3C C31U U54A,0.583
17,U3C G9C C11U U19C C30G A43C,≤ 0.5
18,U3C G6A G18C C30U C31U G48A C55G A65U,≤ 0.5
19,U3G U16C G48U,0.633
20,U3G A70C,0.897
21,U3G C55A,0.644
22,U3G C4A G9A G56A C61G,≤ 0.5
23,U3G C46U U59A,0.562
24,U3G G68A,0.851

row,Variant,yeast fitness
1,U3C C62U A69C,0.756
2,U3C U13A C31U G41A,0.524
3,U3G A14G C30U G48C G68C,≤ 0.5
4,U3C G10A G23A C62G G67A,≤ 0.5
5,U3C U19G C27G C33G U53G,0.578
6,U3C G44C C46A,0.672
7,U3C G6A U16C G17A,≤ 0.5
8,U3C C31G U32C G38C C46G G48C,≤ 0.5
9,U3G G50C,0.699
10,U3G C46A,0.802
11,U3G C46U,0.903
12,U3C G56A C60A,0.568
13,U3C U32G A40C G41A,≤ 0.5
14,U3C C62A,0.865
15,U3C C30G A42C,≤ 0.5
16,U3G U8C A70C,0.59
17,U3C G25A A45G,0.59
18,U3G G9C,0.573
19,U3G C11U U19C A20U A42C C49U G56C,≤ 0.5
20,U3C G48C C66U,0.761
21,U3C U8G U32A C33G A43U C61U C62U,≤ 0.5
22,C4A A14C C60G C66U G68A,0.561
23,U3G A14U C30U C55A,≤ 0.5
24,U3C U28A U35C A37C G56C A57G G68U,≤ 0.5

row,Variant,yeast fitness
1,U3C G10C C33U A40C,≤ 0.5
2,U3C G12A C30U C46G,≤ 0.5
3,U3G C22A C24U U35G A45U A65U A70U,≤ 0.5
4,U3G C31A G50A G67A,≤ 0.5
5,U3C C31U A65C,0.791
6,U3G U16C C29G,≤ 0.5
7,U3G C5G U19C C66U,0.57
8,U3G C33U A42G C61A,0.538
9,U3C U7C G41A A42C G50C A70G,≤ 0.5
10,U3C U8A G25A A45G,0.578
11,U3C G17A C30G C61G,≤ 0.5
12,U3G U47G C60G,0.503
13,U3C G18A U53A U54G,0.544
14,U3G A15U C46G C61A,≤ 0.5
15,U3C U19G A21C U32A A37U,≤ 0.5
16,U3G G67A,0.846
17,U3G A69C,0.867
18,U3C G56A,1.03
19,U3G C27G G50C,≤ 0.5
20,U3C G52A G68A,≤ 0.5
21,U3G G25A A45C A69U,0.814
22,U3C U19A C22U,0.558
23,U3C U32C C33U A42U,0.563
24,U3G C5U A70G,≤ 0.5

row,Variant,yeast fitness
1,U3G U8A C31A A69C A70G,≤ 0.5
2,U3G C31A G41A,≤ 0.5
3,U3G U7A G9A,≤ 0.5
4,U3C U54C G67C,≤ 0.5
5,U3C G50A A57G,0.632
6,U3G C5U G10A C31U G41C A43C,≤ 0.5
7,U3C C30U G44A,0.566
8,U3C G51C A57G,≤ 0.5
9,U3C G39A A57U C62G,≤ 0.5
10,U3C C31U C62U,0.804
11,U3C U13A A20C C30A C31A U54A C55U,≤ 0.5
12,C4A A14C A70G,≤ 0.5
13,U3C G10C C34U,0.586
14,U3G A15G A21U G48A,≤ 0.5
15,U3C G12A A45U C66G,0.685
16,U3C G58A C61U A70G,0.777
17,U3C G9A U28G,0.59
18,U3G C11U U47A G48C,0.675
19,U3C U7A C27A,≤ 0.5
20,U3G C11G C34U C55U,≤ 0.5
21,U3C C33U,0.803
22,U3G C4U U35A G58A,≤ 0.5
23,U3G C4A,0.949
24,U3G A20G C49U,≤ 0.5

row,Variant,yeast fitness
1,U3C C33G A69C,0.621
2,U3G A14C C24G C60U U64A,≤ 0.5
3,U3C C34U G41C C49U G58A U64A,≤ 0.5
4,U3G G17A C27G C33U A45G,≤ 0.5
5,U3G U8C A43C,≤ 0.5
6,U3G C4A A40U C62U G63C,≤ 0.5
7,U3C C30U A37G C61A,≤ 0.5
8,U3G C24U C31U,0.793
9,U3C G9A G48C,0.784
10,U3C G9A C34G A42G C49G C62U A69C,≤ 0.5
11,U3G A14G C62G A69G,≤ 0.5
12,U3G C11G,0.556
13,U3G C11U,0.748
14,U3C U19A A65G,0.796
15,U3C G6C G38C C46A,≤ 0.5
16,U3G C34G C62U,≤ 0.5
17,U3C C55G U64A,0.563
18,U3C G25A U59A,0.642
19,U3C C55U G58A,0.508
20,U3C G6C A14U G25A G38A U47A C60G,0.558
21,U3G C5U U26A,≤ 0.5
22,U3G C22A G25C C33U,0.606
23,U3C C49G,0.943
24,U3C C31U G58C,0.712

row,Variant,yeast fitness
1,U3C U32C A65U G68A,≤ 0.5
2,U3C U16C C49G,≤ 0.5
3,U3C C34G A57C,0.715
4,U3C G18C C31G C34G,≤ 0.5
5,U3C G10C A20C G56C,0.577
6,U3G G17C A42U C62U,≤ 0.5
7,U3G U8C C24A C30U,≤ 0.5
8,U3G U13C C33A A42U C49U C55A,≤ 0.5
9,U3C U8A U19A,0.63
10,U3C G18C C31G C61A,0.535
11,U3G G18A,0.694
12,U3G C5U G39C U47A,0.538
13,U3G A43G,0.936
14,U3C C46G A69C,0.625
15,U3C G12A A37C A45U G48C G50A,≤ 0.5
16,U3C G50A A65U,0.652
17,U3C G6A C29G G58A,≤ 0.5
18,U3C C31A A42G A43G G68C,≤ 0.5
19,U3G A15G A21U C24U G38A C61G C66U A69U,≤ 0.5
20,U3C U8A C66A,0.529
21,U3C G12A C33G A42C A65G,≤ 0.5
22,U3C C55U C61A,≤ 0.5
23,U3C G10A C46U U47A U54C,≤ 0.5
